In ChEMBL document CHEMBL1138666, “Direct influence of C-terminally substituted amino acids in the Dmt-Tic pharmacophore on delta-opioid receptor selectivity and antagonism” (J Med Chem, 2004):
Square brackets hold non-standard residues; d marks the D form. Peptide text beside a SMILES is read from it. ξ: configuration not given here. Dmt = Cc1cc(O)cc(C)c1C[C@H](N)C(=O)O; Tic = O=C(O)[C@@H]1Cc2ccccc2CN1; ξTic = O=C(O)C1Cc2ccccc2CN1

Legend:
[1] = Binding affinity for rat Opioid receptor mu 1
[2] = species on record: Rattus norvegicus; experiment: Ratio of binding affinities for rat Opioid receptors mu 1 and delta 1
[3] = target: T1, Mu-type opioid receptor (Cavia porcellus, UniProt P97266); experiment: Inhibition of Opioid receptor mu 1 in guinea pig ileum assay; type: functional, tissue-based
T1 sequence (P97266 whole entry): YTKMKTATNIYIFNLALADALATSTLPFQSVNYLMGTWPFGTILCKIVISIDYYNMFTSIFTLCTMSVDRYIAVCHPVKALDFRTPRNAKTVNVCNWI
Outline: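 Male guinea pig ileum myenteric plexus-longitudinal muscle, field-stimulated with supramaximal-voltage bipolar rectangular pulses. Inhibition of the electrically evoked twitch was measured, with dermorphin as reference agonist. IC50 was taken from concentration-response curves, mean ± SE of at least five to six fresh tissues.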

[4] = Binding affinity for rat Opioid receptor delta 1
Outline: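 Rat brain synaptosomes (P2), preincubated to remove endogenous opioids and stored at -80 °C in buffered 20% glycerol. […] Filters were PEI-soaked GF/C, washed thrice in ice-cold buffered BSA. Five to eight doses, duplicates, independent preparations; Ki by Cheng-Prusoff, mean ± SE.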

[5] = target: T2, Delta-type opioid receptor (Mus musculus, UniProt P32300); experiment: Antagonist activity against deltorphin in mouse vas deferens assay; type: functional, tissue-based; settings: read-out: pA2 (converted)
T2 sequence (P32300 whole entry): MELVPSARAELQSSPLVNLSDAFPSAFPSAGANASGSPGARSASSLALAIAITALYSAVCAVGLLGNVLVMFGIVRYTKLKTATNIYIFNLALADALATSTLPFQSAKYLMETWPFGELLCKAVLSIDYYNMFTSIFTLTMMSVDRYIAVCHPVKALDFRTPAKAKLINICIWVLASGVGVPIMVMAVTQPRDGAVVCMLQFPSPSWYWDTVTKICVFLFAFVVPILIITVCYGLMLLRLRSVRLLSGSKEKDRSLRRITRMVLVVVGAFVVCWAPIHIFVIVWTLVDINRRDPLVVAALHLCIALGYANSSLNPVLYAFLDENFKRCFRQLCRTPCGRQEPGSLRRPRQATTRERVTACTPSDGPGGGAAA
Outline: (§1)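 Mouse vas deferens, field-stimulated with supramaximal-voltage bipolar rectangular pulses. Antagonism was scored as a rightward shift of the deltorphin C log(concentration)-response curve and reported as pA2, the negative log molar antagonist concentration that doubles the agonist concentration needed for the original submaximal response.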

[6] = target: T1, Mu-type opioid receptor; experiment: Antagonist activity against dermorphin in guinea pig ileum assay; type: functional, tissue-based; settings: read-out: pA2 (converted)
Outline: as §1, with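 “Male guinea pig ileum myenteric plexus-longitudinal muscle,” for “Mouse vas deferens,”, “dermorphin” for “deltorphin C”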

[7] = target: T2, Delta-type opioid receptor; experiment: Inhibition of Delta opioid receptor in mouse vas deferens assay; type: functional
Outline: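 Mouse vas deferens, field-stimulated with supramaximal-voltage bipolar rectangular pulses. Inhibition of the electrically evoked twitch was measured, with deltorphin C as reference agonist. IC50 was taken from concentration-response curves, mean ± SE of at least five to six fresh tissues.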

Structure (SMILES) | Ki [1] | Ratio [2] | IC50 [3] | Ki [4] | Kb [5] | Kb [6] | IC50 [7]
Cc1cc(O)cc(C)c1C[C@H](N)C(=O)N1Cc2ccccc2C[C@H]1C(=O)NC(Cc1c[nH]cn1)C(=O)O (single isomer, unassigned) | 174 nM | 1.4 | > 10 µM | 0.12 nM | 1.91 nM | – | –
Cc1cc(O)cc(C)c1C[C@H](N)C(=O)N1Cc2ccccc2C[C@H]1C(=O)N[C@@H](Cc1c[nH]c2ccccc12)C(=O)O (H-[Dmt]-[Tic]-Trp-OH) | 15.7 nM | – | 1.5 µM | 0.03 nM | 0.269 nM | – | –
Cc1cc(O)cc(C)c1C[C@H](N)C(=O)N1Cc2ccccc2C[C@H]1C(=O)N[C@@H](CC(N)=O)C(=O)O | 80.3 nM | 73 | > 10 µM | 1.1 nM | 5.89 nM | – | –
Cc1cc(O)cc(C)c1C[C@H](N)C(=O)N1Cc2ccccc2CC1C(=O)N[C@@H](Cc1c[nH]c2ccccc12)C(=O)O (some centres undefined) (H-[Dmt]-[ξTic]-Trp-OH) | – | 462 | – | – | – | – | –
Cc1cc(O)cc(C)c1C[C@H](N)C(=O)N1Cc2ccccc2C[C@H]1C(=O)NC(CO)C(=O)O (single isomer, unassigned) | 2830 nM | 10.5 | > 10 µM | 0.27 nM | 1.32 nM | – | –
Cc1cc(O)cc(C)c1C[C@H](N)C(=O)N1Cc2ccccc2C[C@H]1C(=O)N[C@H](C)C(=O)O | – | 20.4 | – | – | – | – | –
Cc1cc(O)cc(C)c1C[C@H](N)C(=O)N1Cc2ccccc2C[C@H]1C(=O)NC(CCCN=C(N)N)C(N)=O (single isomer, unassigned) | 15.1 nM | 21 | 6.6 µM | 0.73 nM | 126 nM | – | –
Cc1cc(O)cc(C)c1C[C@H](N)C(=O)N1Cc2ccccc2C[C@H]1C(=O)N[C@H](CC(=O)O)C(N)=O | 367 nM | 834 | > 10 µM | 0.44 nM | 7.24 nM | – | –
Cc1cc(O)cc(C)c1C[C@H](N)C(=O)N1Cc2ccccc2C[C@H]1C(=O)NC(CCCCN)C(N)=O (single isomer, unassigned) | 17 nM | 24 | 7.87 µM | 0.71 nM | 13.5 nM | – | –
Cc1cc(O)cc(C)c1C[C@H](N)C(=O)N1Cc2ccccc2C[C@H]1C(=O)NC(CO)C(N)=O (single isomer, unassigned) | 140 nM | 1.12 | > 10 µM | 0.13 nM | 8.51 nM | – | –
Cc1cc(O)cc(C)c1C[C@H](N)C(=O)N1Cc2ccccc2C[C@H]1C(=O)N[C@@H](C)C(=O)O | 5820 nM | – | > 10 µM | 0.29 nM | – | – | –
Cc1cc(O)cc(C)c1C[C@H](N)C(=O)N1Cc2ccccc2C[C@H]1C(=O)N[C@H](CCC(N)=O)C(=O)O | 562 nM | 1.25 | > 10 µM | 0.45 nM | 1.23 nM | – | –
Cc1cc(O)cc(C)c1C[C@H](N)C(=O)N1Cc2ccccc2C[C@H]1C(=O)NCC(N)=O (H-[Dmt]-[Tic]-Gly-NH2) | 140 nM | 559 | > 10 µM | 0.25 nM | 22.4 nM | – | –
Cc1cc(O)cc(C)c1C[C@H](N)C(=O)N1Cc2ccccc2C[C@H]1C(=O)N[C@@H](CC(=O)O)C(N)=O | 2560 nM | 8.88 | > 10 µM | 0.29 nM | 7.59 nM | – | –
Cc1cc(O)cc(C)c1C[C@H](N)C(=O)N1Cc2ccccc2C[C@H]1C(=O)N[C@H](CCC(=O)O)C(N)=O | 920 nM | 17.4 | – | 0.05 nM | 2.29 nM | < 7.94 µM | –
Cc1cc(O)cc(C)c1C[C@H](N)C(=O)N1Cc2ccccc2C[C@H]1C(=O)N[C@H](CC(N)=O)C(=O)O | 4000 nM | 5.4 | > 10 µM | 0.74 nM | 5.89 nM | – | –
Cc1cc(O)cc(C)c1C[C@H](N)C(=O)N1Cc2ccccc2C[C@H]1C(=O)NC(C)C(N)=O (stereo in doubt) | 47.5 nM | 158 | > 10 µM | 0.3 nM | 25.1 nM | – | –
CC(=O)NCCCC[C@@H](NC(=O)[C@@H]1Cc2ccccc2CN1C(=O)[C@@H](N)Cc1c(C)cc(O)cc1C)C(=O)O | 86.8 nM | 1.05 | 1.5 µM | 0.08 nM | 0.513 nM | – | –
Cc1cc(O)cc(C)c1C[C@H](N)C(=O)N1Cc2ccccc2C[C@H]1C(=O)N[C@@H](CCC(=O)O)C(N)=O | 1360 nM | 22.6 | – | 0.06 nM | < 0.1 nM | – | 2500 nM
Cc1cc(O)cc(C)c1C[C@H](N)C(=O)N1Cc2ccccc2C[C@H]1C(=O)N[C@@H](CCC(N)=O)C(=O)O | 465 nM | 1.43 | > 10 µM | 0.32 nM | 1.05 nM | – | –
CC(=O)NCCCC[C@H](NC(=O)[C@@H]1Cc2ccccc2CN1C(=O)[C@@H](N)Cc1c(C)cc(O)cc1C)C(=O)O | 1050 nM | 22.4 | > 10 µM | 0.04 nM | 0.0851 nM | – | –
